The values that follow come from ChEMBL document CHEMBL2146408, “Primary amino acid derivatives: compounds with anticonvulsant and neuropathic pain protection activities” (J Med Chem, 2011).

Calls of active or inactive are those of the source. No cut-off for these calls is given here.

In series [1] the test system is Mus musculus. The experiment in a line: Anticonvulsant activity in ip dosed NMRI mouse assessed as protection against maximal electroshock-induced seizure after 30 mins. It counts as functional. As to conditions: 0.5 h. The method, boiled down:
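Adult male NMRI mice dosed ip (UCB Pharma). MES test run per the Klitgaard procedure. […] Single-dose runs report the percentage of animals protected.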
For orientation: Protection in the maximal electroshock model is a classic sign of anticonvulsant action.

Series [2] deals with Mus musculus. The experiment in a line: Antinociceptive activity in ip dosed NMRI mouse assessed as inhibition of formalin-induced neuropathic pain after 30 mins. It counts as functional. The following applies: 0.5 h. The method, boiled down: (§1)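 NMRI mice dosed ip at UCB Pharma, then tested in the formalin model of neuropathic pain. ED50 in mg/kg read 30 min after administration. Single-dose runs report the percentage protected.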

In series [3] the test system is Mus musculus. The experiment in a line: Anticonvulsant activity in NMRI mouse assessed as protection against subcutaneous pentylenetetrazol-induced seizure at 30 to 300 mg/kg, ip after 0.5 to 4 hrs. It counts as functional, organism-based.
Series [4] concerns Mus musculus. The series is described as follows: Anticonvulsant activity in ip dosed NMRI mouse assessed as protection against 6 Hz psychomotor seizure after 30 mins. It is filed as functional. The following applies: 0.5 h; for minimal effective dose: read-out: MED. An outline of the steps: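 Adult male NMRI mice dosed ip (UCB Pharma). 6 Hz psychomotor seizure model at 44 mA, per Kaminski and co-workers.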

The test system of series [5] is Mus musculus. The series is described as follows: Antinociceptive activity in NMRI mouse assessed as inhibition of formalin-induced neuropathic pain at 71 mg/kg, ip after 30 mins. Also noted: scale not given: the % may be the effect or the level left. The following applies: route intraperitoneal. It is filed as functional. An outline of the steps: as §1
Series [6] relates to Mus musculus. The series is described as follows: Anticonvulsant activity in ip dosed CF1 mouse assessed as protection against maximal electroshock-induced seizure after 30 mins. As to conditions: 0.5 h. It counts as functional. The method, boiled down:
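Adult male albino CF-1 (Carworth Farms No. 1) mice dosed ip under the NINDS ASP; maximal electroshock seizure test. For compounds with sufficient activity, a dose-response curve was run at the time of peak effect (hours).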

Series [7] is described as follows: Neurotoxicity in ip dosed NMRI mouse assessed as minimal motor impairment after 30 mins. It is filed as toxicity, organism-based. As to conditions: in vivo. An outline of the steps:
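Adult male NMRI mice dosed ip at UCB Pharma. Neurological toxicity was scored on the rotorod test 30 min after dosing.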

A short description of series [8]: Neurotoxicity in po dosed Sprague-Dawley rat assessed as minimal motor impairment after 30 mins by rotorod test. It is filed as toxicity, organism-based. The following applies: in vivo.
A short description of series [9]: Neurotoxicity in ip dosed CF1 mouse assessed as minimal motor impairment after 30 mins. It is filed as toxicity, organism-based. As to conditions: in vivo.
The test system of series [10] is Mus musculus. The series is described as follows: Antinociceptive activity in NMRI mouse assessed as inhibition of formalin-induced neuropathic pain at 74 mg/kg, ip after 30 mins. It counts as functional. Also noted: scale not given: the % may be the effect or the level left. As to conditions: route intraperitoneal. The method, boiled down: as §1
Series [11] concerns Rattus norvegicus. The series is described as follows: Anticonvulsant activity in po dosed Sprague-Dawley rat assessed as protection against maximal electroshock-induced seizure after 30 mins. The following applies: 0.5 h. It is filed as functional.
The species named for series [12] is Mus musculus. The series is described as follows: Protective index, ratio of TD50 for NMRI mouse to ED50 for NMRI mouse formalin-induced neuropathic pain model. It counts as functional.
Series [13] is filed under the species Rattus norvegicus. The series is described as follows: Protective index, ratio of TD50 for Sprague-Dawley rat to ED50 for Sprague-Dawley rat by maximal electroshock seizure test. It counts as functional. An outline of the steps:
(§2)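 Protective index computed as rotorod (mice) or behavioral (rats) TD50 divided by MES ED50, both in mg/kg in the same species and route.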

Series [14] is filed under the species Mus musculus. The series is described as follows: Protective index, ratio of TD50 for NMRI mouse to ED50 for NMRI mouse by maximal electroshock seizure test. It is filed as functional. An outline of the steps:
as §2

For the compound `CCOCC(N)C(=O)NCc1ccccc1` (racemic), the ED50 (commonly the dose at which the effect has come halfway, by size or by number of responders) in the series with Mus musculus [1] is 73 mg/kg; in the series on Mus musculus [2] it was 71 mg/kg; in the series with Mus musculus [4] it was 120 mg/kg. In the series with Mus musculus [3], the result was inactive. In addition, the Activity with Mus musculus [5] came out at 19%.

As for `CC(=O)NC(C(=O)NCc1ccccc1)c1ccccn1` (racemic), the ED50 in the series on Mus musculus [6] came out at 11 mg/kg.

As for `NC(CN1CCOCC1)C(=O)NCc1ccccc1` (racemic), the ED50 in the series on Mus musculus [1] is 89 mg/kg; in the series on Mus musculus [2], 69 mg/kg; with Mus musculus [4], more than 84 mg/kg.

As to `C#CCOCC(NC(C)=O)C(=O)NCc1ccccc1` (racemic), the TD50 – broadly, the dose at which the toxic effect under study appears in half of the subjects – at 0.5 h in [7] was 59 mg/kg.

As for `C=CCOCC(NC(C)=O)C(=O)NCc1ccccc1` (racemic), the TD50 at 0.5 h in series [7] is less than 30 mg/kg. For the same compound, the ED50 in the series on Mus musculus [6] is less than 30 mg/kg.

For the compound `CC(C)[C@H](N)C(=O)NCc1ccccc1`, the outcome in the series with Mus musculus [3] was inactive. Also, the TD50 at 0.5 h in [7] is more than 300 mg/kg.

As to `N[C@H](CCO)C(=O)NCc1ccccc1`, the ED50 in the series with Mus musculus [1] was more than 160 mg/kg; in the series on Mus musculus [2] it was more than 67 mg/kg; with Mus musculus [4], more than 120 mg/kg.

Regarding `NCC(N)C(=O)NCc1ccccc1` (racemic), the ED50 in the series with Mus musculus [1] was more than 68 mg/kg.

On to `CC(=O)NC(C(=O)NCc1ccccc1)c1cccs1` (centres undefined), for which the ED50 with Mus musculus [6] stood at 45 mg/kg.

Take `COC[C@@H](NC(C)=O)C(=O)NCc1ccccc1` [LACOSAMIDE]: the outcome in the series on Mus musculus [3] was inactive. Besides, the TD50 at 0.5 h in series [8] is more than 500 mg/kg.

For `N[C@H](CO)C(=O)NCc1ccccc1`, the ED50 in the series with Mus musculus [1], in the series with Mus musculus [2] and with Mus musculus [4] was more than 62 mg/kg throughout. In series [9], the TD50 at 0.5 h was more than 110 mg/kg.

Regarding `N[C@H](Cc1ccccc1)C(=O)NCc1ccccc1`, the ED50 is 40 mg/kg with Mus musculus [1] and more than 37 mg/kg with Mus musculus [2]. For the same compound, the minimal effective dose in the series with Mus musculus [4] was 81 mg/kg.

On to `C#CCOCC(N)C(=O)NCc1ccccc1` (racemic), for which the results for the ED50 with Mus musculus [1] and in the series on Mus musculus [2] were 46 mg/kg and 74 mg/kg, respectively. In series [9], the TD50 at 0.5 h was determined as 47 mg/kg. The Activity in the series with Mus musculus [10] is 27%. For the same compound, in the series on Mus musculus [4], the minimal effective dose was 130 mg/kg.

With `CC(C)(C)[C@H](N)C(=O)NCc1ccccc1`, the result in the series on Mus musculus [3] was inactive. For the same compound, the values for the TD50 at 0.5 h in series [7] and in [8] were 100 mg/kg and more than 30 mg/kg, respectively. In the series on Rattus norvegicus [11], the ED50 is more than 30 mg/kg.

As to `C[C@H](N)C(=O)NCc1ccccc1`, in the series with Mus musculus [3], the result was inactive. Moreover, the TD50 at 0.5 h is more than 300 mg/kg in series [7] and more than 80 mg/kg in series [8]. Further, in the series on Rattus norvegicus [11], the ED50 was more than 80 mg/kg.

For the compound `CCC(NC(C)=O)C(=O)NCc1ccccc1` (racemic), in [7], the TD50 at 0.5 h was more than 300 mg/kg. In addition, in the series with Mus musculus [6], the ED50 was less than 100 mg/kg.

In the case of `CCCC[C@@H](N)C(=O)NCc1ccccc1`, the ED50 is 23 mg/kg in the series on Mus musculus [1], more than 71 mg/kg in the series with Mus musculus [2] and 93 mg/kg in the series on Mus musculus [4].

With `COC[C@@H](N)C(=O)NCc1ccccc1`, in the series listed under Mus musculus [12], the “Ratio TD50/ED50” value is more than 1.8. In addition, the TD50 at 0.5 h was more than 120 mg/kg in [9] and less than 30 mg/kg in series [7]. Besides, in the series on Mus musculus [3], the outcome was inactive.

As for `C[C@@H](N)C(=O)NCc1ccccc1`, in the series with Mus musculus [3], the result was inactive. Moreover, the TD50 at 0.5 h in series [7] was less than 100 mg/kg; in series [8], more than 30 mg/kg. Moreover, the ED50 in the series on Rattus norvegicus [11] was determined as 19 mg/kg. Moreover, in the series listed under Rattus norvegicus [13], the “Ratio TD50/ED50” value is more than 1.5.

For the compound `CC(C)(C)[C@@H](N)C(=O)NCc1ccccc1`, the result in the series with Mus musculus [3] was inactive. Moreover, the TD50 at 0.5 h in series [8] is more than 500 mg/kg.

As for `CC(=O)N[C@@H](C(=O)NCc1ccccc1)C(C)C`, the TD50 at 0.5 h in series [7] is more than 300 mg/kg. For the same compound, the ED50 with Mus musculus [6] was less than 100 mg/kg.

As for `CCC[C@@H](N)C(=O)NCc1ccccc1`, the “Ratio TD50/ED50” value in the series listed under Mus musculus [12] was 1.6; in the series listed under Mus musculus [14], 2.8. For the same compound, the ED50 in the series with Mus musculus [1] worked out at 21 mg/kg; in the series on Mus musculus [2], 35 mg/kg. Further, the TD50 at 0.5 h in [9] was 57 mg/kg. In addition, the minimal effective dose in the series on Mus musculus [4] was 66 mg/kg.

`COCC(N)C(=O)NCc1ccccc1` (racemic): in series [7], the TD50 at 0.5 h was 290 mg/kg. In addition, in the series with Mus musculus [6], the ED50 is 84 mg/kg.

Consider `COC[C@H](NC(C)=O)C(=O)NCc1ccccc1`, for which, in series [7], the TD50 at 0.5 h is more than 300 mg/kg.

For the compound `CC(=O)NC(CN)C(=O)NCc1ccccc1` (racemic), the TD50 at 0.5 h in series [7] is more than 100 mg/kg.
